# According to ChEMBL document CHEMBL4346727, “Synthesis and pharmacological evaluation of novel N-Mannich bases derived from 5,5-diphenyl and 5,5-di(propan-2-yl)imidazolidine-2,4-dione core” (Bioorg Med Chem Lett, 2019):
# The source made the active and inactive calls. Unless noted, the rule behind the calls is not given here.
# Tests used:
# [1] = Neurotoxicity in CD1 mouse at 25 mg/kg, ip measured after 4 hrs by rotarod test; conditions: in vivo
# Mus musculus [2] = assay: Anticonvulsant activity in CD1 mouse assessed as protection against subcutaneous pentylenetetrazole-induced seizures at 300 mg/kg, ip and measured after 0.5 hrs; type: functional, organism-based
# How it was run: (§1)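 Mice were screened after intraperitoneal doses of 30, 100 and 300 mg/kg in the maximal electroshock and subcutaneous pentylenetetrazole tests, examined at 0.5 and 4 h. The value recorded is the minimum dose showing activity. No activity up to 300 mg/kg is scored as absent.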
# [3] = Neurotoxicity in ip dosed CD1 mouse and measured after 0.5 hrs by rotarod test; type: toxicity, organism-based; conditions: in vivo
# How it was run: (§2)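 Mice dosed intraperitoneally at 30, 100 and 300 mg/kg, then tested on the rotarod at 0.5 h and 4 h. The value recorded is the minimum dose at which neurotoxicity appeared. A dash means no neurotoxicity at the top dose of 300 mg/kg.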
# [4] = Neurotoxicity in ip dosed CD1 mouse assessed as time to peak effect by rotarod test; type: toxicity, organism-based; conditions: in vivo
# Mus musculus [5] = assay: Anticonvulsant activity in CD1 mouse assessed as protection against 32 mA current-induced seizure at 25 mg/kg, ip measured after 4 hrs by 6 Hz psychomotor seizure test
# [6] = Neurotoxicity in CD1 mouse at 50 mg/kg, ip measured after 15 mins by rotarod test; conditions: in vivo, 0.25 h
# Mus musculus [7] = assay: Anticonvulsant activity in ip dosed CD1 mouse assessed as protection against subcutaneous pentylenetetrazole-induced seizures; type: functional
# How it was run: (§3)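 Median effective doses were quantified in the maximal electroshock, subcutaneous pentylenetetrazole and 6 Hz tests after intraperitoneal dosing in mice or oral dosing in rats, at the time of peak effect. ED50 values are reported with ranges in parentheses.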
# Rattus norvegicus [8] = assay: Anticonvulsant activity in po dosed Sprague-Dawley rat assessed as time to peak effect on protection against 150 mA current-induced seizures; type: functional
# How it was run: as §3
# [9] = Neurotoxicity in CD1 mouse at 50 mg/kg, ip measured after 4 hrs by rotarod test; conditions: in vivo
# Mus musculus [10] = assay: Anticonvulsant activity in CD1 mouse assessed as protection against 32 mA current-induced seizure at 100 mg/kg, ip measured after 1 hr by 6 Hz psychomotor seizure test
# Mus musculus [11] = assay: Anticonvulsant activity in ip dosed CD1 mouse assessed as protection against 50 mA current-induced seizure and measured after 0.5 hrs by maximal electroshock seizure test; type: functional; conditions: read-out: MED
# How it was run: as §1
# Mus musculus [12] = assay: Anticonvulsant activity in CD1 mouse assessed as protection against 32 mA current-induced seizure at 100 mg/kg, ip measured after 2 hrs by 6 Hz psychomotor seizure test
# Mus musculus [13] = assay: Anticonvulsant activity in CD1 mouse assessed as protection against 32 mA current-induced seizure at 100 mg/kg, ip measured after 4 hrs by 6 Hz psychomotor seizure test
# Rattus norvegicus [14] = assay: Anticonvulsant activity in po dosed Sprague-Dawley rat assessed as time to peak effect on protection against subcutaneous pentylenetetrazole-induced seizures; type: functional
# [15] = Neurotoxicity in ip dosed CD1 mouse and measured after 4 hrs by rotarod test; type: toxicity, organism-based; conditions: in vivo
# How it was run: as §2
# Mus musculus [16] = assay: Anticonvulsant activity in ip dosed CD1 mouse assessed as protection against 50 mA current-induced seizures; type: functional
# How it was run: as §3
# [17] = Neurotoxicity in CD1 mouse at 25 mg/kg, ip measured after 2 hrs by rotarod test; conditions: in vivo
# [18] = Neurotoxicity in Sprague-Dawley rat at 30 mg/kg, po measured after 4 hr by rotarod test; type: toxicity, organism-based; conditions: in vivo
# How it was run: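 Rats given one oral dose of 30 mg/kg and tested on the rotarod at 0.25, 0.5, 1, 2, 4 and 6 h.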
# Rattus norvegicus [19] = assay: Anticonvulsant activity in po dosed Sprague-Dawley rat assessed as protection against 150 mA current-induced seizures; type: functional
# How it was run: as §3
# Rattus norvegicus [20] = assay: Anticonvulsant activity in Sprague-Dawley rat assessed as protection against 150 mA current-induced seizure at 30 mg/kg, po measured after 1 hr by maximal electroshock seizure test; type: functional, organism-based
# How it was run: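 Rats received 30 mg/kg orally and were given maximal electroshock at 0.25, 0.5, 1, 2, 4 and 6 h. Read-out is the number of rats protected out of four.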
# Mus musculus [21] = assay: Anticonvulsant activity in CD1 mouse assessed as protection against 32 mA current-induced seizure at 50 mg/kg, ip measured after 1 hr by 6 Hz psychomotor seizure test
# [22] = Neurotoxicity in CD1 mouse at 50 mg/kg, ip measured after 2 hrs by rotarod test; conditions: in vivo
smiles,measurement,setting,value
CN1CCN(CN2C(=O)NC(c3ccccc3)(c3ccccc3)C2=O)CC1,Activity,[1],Non-Toxic
same,MED,Mus musculus [2],inactive
same,minimal neurotoxic dose,[3],100 mg/kg
same,Time,[4],1 h
same,Activity,Mus musculus [5],inactive
same,Activity,[6],Non-Toxic
same,ED50,Mus musculus [7],> 80 mg/kg
same,Time,Rattus norvegicus [8],2 h
same,Activity,[9],Non-Toxic
same,Activity,Mus musculus [10],Active
same,minimal effective dose,Mus musculus [11],10 mg/kg
same,Activity,Mus musculus [12],Active
same,Activity,Mus musculus [13],Active
same,Time,Rattus norvegicus [14],2 h
same,MTC,[15],100 mg/kg
same,ED50,Mus musculus [16],11.1 mg/kg
same,Activity,[17],Non-Toxic
same,Activity,[18],Non-Toxic
same,ED50,Rattus norvegicus [19],38.5 mg/kg
same,Activity,Rattus norvegicus [20],Active
same,Activity,Mus musculus [21],Active
same,Activity,[22],Non-Toxic
